According to ChEMBL document CHEMBL1255410, “Activity of the investigational fluoroquinolone finafloxacin against ciprofloxacin-sensitive and -resistant Acinetobacter baumannii isolates” (2010):
In brackets after ≈: the same amount, converted by molar mass.

Experiments:
Assay type in all cases: functional
[1] = system: Acinetobacter baumannii; assay: Antimicrobial activity against Acinetobacter baumannii isolate 4 at pH 7.2
Summary of the method: (§1)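 Agar dilution MIC on Mueller-Hinton agar. For the acidic condition, HCl was added to bring the agar to pH 5.8 before pouring the antibiotic plates, and the pH was checked after the agar set. The standard condition was pH 7.2. Both drugs' plates were made the same day from fresh medium, and MICs were read at the same time.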

[2] = system: Acinetobacter baumannii; assay: Antimicrobial activity against Acinetobacter baumannii isolate 7 at pH 7.2
Summary of the method: (§2)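 Agar dilution MIC on Mueller-Hinton agar under standard conditions (pH 7.2). Antibiotic-containing plates were made the same day from freshly prepared medium. Agar pH was checked after solidifying. Both fluoroquinolones were tested simultaneously against A. baumannii isolates with characterized gyrA/parC genes. MICs are in μg/ml.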

[3] = system: Acinetobacter baumannii; assay: Antimicrobial activity against Acinetobacter baumannii isolate 13 at pH 7.2
Summary of the method: (§3)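 MIC by agar dilution on Mueller-Hinton agar under standard conditions (pH 7.2), against isolates with characterized gyrA/parC genes. Agar pH was checked after solidifying. Plates for both drugs were prepared the same day from freshly made media, and MICs were determined simultaneously with the pH 5.8 set.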

[4] = system: Acinetobacter baumannii; assay: Antimicrobial activity against Acinetobacter baumannii isolate 15 at pH 7.2; summary of the method: as §3
[5] = system: Acinetobacter baumannii; assay: Antimicrobial activity against Acinetobacter baumannii isolate 16 at pH 7.2; summary of the method: as §3
[6] = system: Acinetobacter baumannii; assay: Antimicrobial activity against Acinetobacter baumannii isolate 24 harboring GyrA Ser83-Leu mutation at pH 7.2; summary of the method: as §3
[7] = system: Acinetobacter baumannii; assay: Antimicrobial activity against Acinetobacter baumannii isolate 30 harboring GyrA Ser83-Leu mutation at pH 7.2; summary of the method: as §3
[8] = system: Acinetobacter baumannii; assay: Antimicrobial activity against Acinetobacter baumannii isolate 38 harboring GyrA Ser83-Leu mutation at pH 7.2; summary of the method: as §1
[9] = system: Acinetobacter baumannii; assay: Antimicrobial activity against Acinetobacter baumannii isolate 40 harboring GyrA Ser83-Leu mutation at pH 7.2; summary of the method: as §1
[10] = system: Acinetobacter baumannii; assay: Antimicrobial activity against Acinetobacter baumannii isolate 42 harboring GyrA Ser83-Leu mutation at pH 7.2; summary of the method: as §1
[11] = system: Acinetobacter baumannii; assay: Antimicrobial activity against Acinetobacter baumannii isolate 43 harboring GyrA Ser83-Leu mutation at pH 7.2; summary of the method: as §1
[12] = system: Acinetobacter baumannii; assay: Antimicrobial activity against Acinetobacter baumannii isolate 44 harboring GyrA Ser83-Leu and ParC Glu84-Lys mutation at pH 7.2; summary of the method: as §1
[13] = system: Acinetobacter baumannii; assay: Antimicrobial activity against Acinetobacter baumannii isolate 50 harboring GyrA Ser83-Leu and ParC Ser80-Leu mutation at pH 7.2; summary of the method: as §1
[14] = system: Acinetobacter baumannii; assay: Antimicrobial activity against Acinetobacter baumannii isolate 51 harboring GyrA Ser83-Leu and ParC Ser80-Leu mutation at pH 7.2; summary of the method: as §1
[15] = system: Acinetobacter baumannii; assay: Antimicrobial activity against Acinetobacter baumannii isolate 54 harboring GyrA Ser83-Leu and ParC Ser80-Leu mutation at pH 7.2; summary of the method: as §1
[16] = system: Acinetobacter baumannii; assay: Antimicrobial activity against Acinetobacter baumannii isolate 56 harboring GyrA Ser83-Leu and ParC Ser80-Leu mutation at pH 7.2; summary of the method: as §2
[17] = system: Acinetobacter baumannii; assay: Antimicrobial activity against Acinetobacter baumannii isolate 57 harboring GyrA Ser83-Leu and ParC Ser80-Phe mutation at pH 7.2; summary of the method: as §2
[18] = system: Acinetobacter baumannii; assay: Antimicrobial activity against Acinetobacter baumannii isolate 58 harboring GyrA Ser83-Leu and ParC Ser80-Leu mutation at pH 7.2; summary of the method: as §2
[19] = system: Acinetobacter baumannii; assay: Antimicrobial activity against Acinetobacter baumannii isolate 61 harboring GyrA Ser83-Leu and ParC Ser80-Leu mutation at pH 7.2; summary of the method: as §2
[20] = system: Acinetobacter baumannii; assay: Antimicrobial activity against Acinetobacter baumannii isolate 4 at pH 5.8
Summary of the method: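 Agar dilution MIC on Mueller-Hinton agar acidified with HCl before pouring antibiotic plates; agar pH checked after setting. Isolate has characterized gyrA/parC genes. Plates made the same day from fresh medium, and both drugs tested at the same time. Read-out: MIC (μg/ml).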

[21] = system: Acinetobacter baumannii; assay: Antimicrobial activity against Acinetobacter baumannii isolate 5 at pH 5.8; summary of the method: as §1
[22] = system: Acinetobacter baumannii; assay: Antimicrobial activity against Acinetobacter baumannii isolate 17 at pH 5.8
Summary of the method: (§4)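 MIC by agar dilution on Mueller-Hinton agar acidified to pH 5.8 with HCl before antibiotic-containing plates were poured. Agar pH was rechecked once the agar had solidified. Isolates had characterized gyrA/parC genes. Plates for both drugs were made the same day from fresh media, and MICs were read in parallel with the standard-pH set.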

[23] = system: Acinetobacter baumannii; assay: Antimicrobial activity against Acinetobacter baumannii isolate 22 harboring GyrA Ser83-Leu mutation at pH 5.8; summary of the method: as §4
[24] = system: Acinetobacter baumannii; assay: Antimicrobial activity against Acinetobacter baumannii isolate 23 harboring GyrA Glu87-Gly mutation at pH 5.8; summary of the method: as §4
[25] = system: Acinetobacter baumannii; assay: Antimicrobial activity against Acinetobacter baumannii isolate 32 harboring GyrA Ser83-Leu mutation at pH 5.8; summary of the method: as §1
[26] = system: Acinetobacter baumannii; assay: Antimicrobial activity against Acinetobacter baumannii isolate 34 harboring GyrA Ser83-Leu mutation at pH 5.8; summary of the method: as §1
[27] = system: Acinetobacter baumannii; assay: Antimicrobial activity against Acinetobacter baumannii isolate 35 harboring GyrA Ser83-Leu mutation at pH 5.8; summary of the method: as §1
[28] = system: Acinetobacter baumannii; assay: Antimicrobial activity against Acinetobacter baumannii isolate 38 harboring GyrA Ser83-Leu mutation at pH 5.8; summary of the method: as §1
[29] = system: Acinetobacter baumannii; assay: Antimicrobial activity against Acinetobacter baumannii isolate 39 harboring GyrA Ser83-Leu mutation at pH 5.8; summary of the method: as §1
[30] = system: Acinetobacter baumannii; assay: Antimicrobial activity against Acinetobacter baumannii isolate 43 harboring GyrA Ser83-Leu mutation at pH 5.8; summary of the method: as §1
[31] = system: Acinetobacter baumannii; assay: Antimicrobial activity against Acinetobacter baumannii isolate 49 harboring GyrA Ser83-Leu and ParC Ser80-Leu mutation at pH 5.8; summary of the method: as §1
[32] = system: Acinetobacter baumannii; assay: Antimicrobial activity against Acinetobacter baumannii isolate 51 harboring GyrA Ser83-Leu and ParC Ser80-Leu mutation at pH 5.8; summary of the method: as §1
[33] = system: Acinetobacter baumannii; assay: Antimicrobial activity against Acinetobacter baumannii isolate 53 harboring GyrA Ser83-Leu and ParC Ser80-Leu mutation at pH 5.8; summary of the method: as §1
[34] = system: Acinetobacter baumannii; assay: Antimicrobial activity against Acinetobacter baumannii isolate 54 harboring GyrA Ser83-Leu and ParC Ser80-Leu mutation at pH 5.8; summary of the method: as §1
[35] = system: Acinetobacter baumannii; assay: Antimicrobial activity against Acinetobacter baumannii isolate 55 harboring GyrA Ser83-Leu and ParC Ser80-Leu mutation at pH 5.8; summary of the method: as §1
[36] = system: Acinetobacter baumannii; assay: Antimicrobial activity against Acinetobacter baumannii isolate 56 harboring GyrA Ser83-Leu and ParC Ser80-Leu mutation at pH 5.8
Summary of the method: (§5)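 Agar dilution MIC on Mueller-Hinton agar acidified to pH 5.8 with HCl before the antibiotic-containing plates were poured. Agar pH was checked after solidifying. Plates were made the same day from fresh medium. Both fluoroquinolones were tested simultaneously against A. baumannii isolates with characterized gyrA/parC genes. MICs are in μg/ml.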

[37] = system: Acinetobacter baumannii; assay: Antimicrobial activity against Acinetobacter baumannii isolate 64 harboring GyrA Ser83-Leu and ParC Ser80-Leu mutation at pH 5.8; summary of the method: as §5
[38] = system: Acinetobacter baumannii; assay: Antimicrobial activity against Acinetobacter baumannii isolate 65 harboring GyrA Ser83-Leu and ParC Ser80-Leu mutation at pH 5.8; summary of the method: as §5
[39] = system: Acinetobacter baumannii; assay: Antimicrobial activity against Acinetobacter baumannii isolate 66 harboring GyrA Ser83-Leu mutation at pH 5.8; summary of the method: as §5

Compound: O=C(O)c1cn(C2CC2)c2cc(N3CCNCC3)c(F)cc2c1=O [CIPROFLOXACIN]
- MIC [1]: 0.12 µg/mL (≈ 0.362 µM)
- MIC [2]: 0.12 µg/mL (≈ 0.362 µM)
- MIC [3]: 0.5 µg/mL (≈ 1.51 µM)
- MIC [4]: 1 µg/mL (≈ 3.02 µM)
- MIC [5]: 1 µg/mL (≈ 3.02 µM)
- MIC [6]: 4 µg/mL (≈ 12.1 µM)
- MIC [7]: 8 µg/mL (≈ 24.1 µM)
- MIC [8]: 32 µg/mL (≈ 96.6 µM)
- MIC [9]: 16 µg/mL (≈ 48.3 µM)
- MIC [10]: 16 µg/mL (≈ 48.3 µM)
- MIC [11]: 32 µg/mL (≈ 96.6 µM)
- MIC [12]: 32 µg/mL (≈ 96.6 µM)
- MIC [13]: 128 µg/mL (≈ 386 µM)
- MIC [14]: 128 µg/mL (≈ 386 µM)
- MIC [15]: 128 µg/mL (≈ 386 µM)
- MIC [16]: 128 µg/mL (≈ 386 µM)
- MIC [17]: 128 µg/mL (≈ 386 µM)
- MIC [18]: 128 µg/mL (≈ 386 µM)
- MIC [19]: 128 µg/mL (≈ 386 µM)
- MIC [20]: 1 µg/mL (≈ 3.02 µM)
- MIC [21]: 2 µg/mL (≈ 6.04 µM)
- MIC [22]: 4 µg/mL (≈ 12.1 µM)
- MIC [23]: 32 µg/mL (≈ 96.6 µM)
- MIC [24]: 32 µg/mL (≈ 96.6 µM)
- MIC [25]: 32 µg/mL (≈ 96.6 µM)
- MIC [26]: 128 µg/mL (≈ 386 µM)
- MIC [27]: 128 µg/mL (≈ 386 µM)
- MIC [28]: 128 µg/mL (≈ 386 µM)
- MIC [29]: > 128 µg/mL
- MIC [30]: > 128 µg/mL
- MIC [31]: > 128 µg/mL
- MIC [32]: > 128 µg/mL
- MIC [33]: > 128 µg/mL
- MIC [34]: > 128 µg/mL
- MIC [35]: > 128 µg/mL
- MIC [36]: > 128 µg/mL
- MIC [37]: > 128 µg/mL
- MIC [38]: > 128 µg/mL
- MIC [39]: 128 µg/mL (≈ 386 µM)
